How the values were obtained:
SK-Mel-2 cells = test: Cellular uptake and distribution by confocal Raman microscopy of live cells; format: cell-based, Human; conditions: data not shown
[1] = Circular dichroism spectroscopy, secondary structure in water/TFE solutions; format: physicochemical; conditions: 40 μM peptide, 25 °C, CDPro (average of CONTINLL, SELCON3, CDSSTR)
Summary of the method: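 Stock 20 mM in water (pH 7), stored at 4°C for ≤10 days and quantified by A280 (ε280 = 11,000 M−1.cm−1). CD recorded in a 1 mm quartz cell over 180–250 nm at 100 nm/min with 1 s response, 40 μM peptide, 25 °C. Eight scans averaged and background-corrected for water/TFE. Fractions from the CDPro SP37A reference set.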

CC[C@H](C)[C@H](NC(=O)[C@H](CCCCN)NC(=O)[C@@H](NC(=O)[C@H](CCC(N)=O)NC(=O)[C@@H](N)CCCNC(=N)N)[C@@H](C)CC)C(=O)N[C@@H](Cc1c[nH]c2ccccc12)C(=O)N[C@@H](Cc1ccccc1)C(=O)N[C@@H](CCC(N)=O)C(=O)N[C@@H](CC(N)=O)C(=O)N[C@@H](CCCNC(=N)N)C(=O)N[C@@H](CCCNC(=N)N)C(=O)N[C@@H](CCSC)C(=O)N[C@@H](CCCCN)C(=O)N[C@@H](Cc1c[nH]c2ccccc12)C(=O)N[C@@H](CCCCN)C(=O)N[C@@H](CCCCN)C(N)=O [penetratin-Fh]
Peptide uptake by cells at 4°C (SK-Mel-2 cells; 4°C, confocal Raman microscopy): did not observe peptide uptake
Concentration dependence of the rate of accumulation in cell nuclei (SK-Mel-2 cells; range 25–300 μM, RT): only weakly dependent on concentration
α-helix structure (CD modeling) ([1]; 100% TFE): 25%
Random coil character (CD modeling) ([1]; 100% water): 54%
α-helix structure (CD modeling) ([1]; 100% water): 3%
β-strand structure (CD modeling) ([1]; 100% water): 21%

Reference: article PMC2818876 (Journal of the American Chemical Society, 2010)
